The results in this text go back to ChEMBL document CHEMBL1150672, “Chemical transformations on botryane skeleton. Effect on the cytotoxic activity” (J Nat Prod, 2003).

In brackets after ≈: the same amount, converted by molar mass. A value given as a limit tells only on which side of the number the result lay.

Data set [1] is described as follows: Cytotoxicity against human Hs 578T cells after 24 hrs by MTT assay. Particulars: read-out: ID50 (the source's name). It counts as functional. The essentials:
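Hs578T cells (ATCC) were maintained in DMEM with 10% FCS, 1% glutamine and 10 μg/mL insulin. Cells were seeded at 4 or 8×10^3/well and allowed to adhere overnight at 37 °C. They were exposed 24 h, in duplicate, to compounds in methanol diluted with medium, with a methanol blank. MTT (5 mg/mL stock) was added for 4 h, formazan dissolved in DMSO, and A550 measured.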
(In general: Tetrazolium dyes change colour on reduction, which living cells bring about.)

Data set [2] can be described thus: Cytotoxicity against HUVEC after 24 hrs by MTT assay. The class given is cell-based. Particulars: human, read-out: ID50. The method in brief:
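Primary HUVEC from newborns, grown in DMEM/medium 199 with 20% FCS, 10 mM HEPES, heparin and ECGS at 37 °C, 5% CO2. Cells were seeded at 4 or 8×10^3/well and attached overnight. Compounds were added from methanol solutions diluted in medium, with a methanol blank, for 24 h in duplicate. MTT (5 mg/mL stock) was added for 4 h, formazan dissolved in DMSO, and A550 read.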

Data set [3] is described as follows: Cytotoxicity against human U87MG cells after 24 hrs by MTT assay. It counts as functional, U-87MG ATCC. As to conditions: U-87 MG, read-out: ID50 (the source's name). The essentials:
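U87-MG glioblastoma cells (ATCC) were grown in MEM with 10% FCS, 1% sodium pyruvate and 1% nonessential amino acids. Cells were seeded at 4 or 8×10^3/well and adhered overnight at 37 °C. They were exposed 24 h, in duplicate, to methanol-dissolved compounds diluted in medium, with a methanol blank. MTT (5 mg/mL stock) was added for 4 h, formazan dissolved in DMSO, and absorbance read at 550 nm.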

The subject of data set [4] is HT-1080. Put plainly: Cytotoxicity against human HT1080 cells after 24 hrs by MTT assay. It counts as functional. Particulars: HT-1080, 24 h, read-out: ID50 (the source's name). The essentials: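 HT-1080 cells (ATCC) were kept in DMEM with 10% FCS, 1% glutamine and 1% vitamins at 37 °C, 5% CO2. Cells were seeded at 4 or 8×10^3/well and attached overnight, then exposed for 24 h in duplicate to methanol-dissolved compounds diluted in medium, with a methanol blank. MTT (5 mg/mL stock) was given for 4 h, formazan solubilized in DMSO, and absorbance read at 550 nm.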

Data set [5] deals with MDA-MB-231. Put plainly: Cytotoxicity against human MDA-MB-231 cells after 24 hrs by MTT assay. It counts as functional. As to conditions: MDA-MB-231, 24 h, read-out: ID50 (the source's name). The method in brief: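 MDA-MB-231 cells (ATCC) were cultured in Leibovitz's L-15 with 10% FCS. Cells were seeded at 4 or 8×10^3/well and attached overnight at 37 °C. Compounds dissolved in methanol and diluted in medium were added for 24 h in duplicate, with a methanol blank. MTT (5 mg/mL stock) was added for 4 h, formazan taken up in DMSO, and A550 recorded.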

The nature of data set [6]: Cytotoxicity against human IMR90 cells after 24 hrs by MTT assay. The class given is cell-based, IMR-90. Particulars: read-out: ID50. The essentials: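 IMR-90 embryonic fibroblasts (ATCC) were grown in DMEM with 10% FCS and 1% glutamine at 37 °C, 5% CO2. Cells were plated at 4 or 8×10^3/well and attached overnight. They were treated 24 h, in duplicate, with compounds from methanol stocks diluted in medium, with a methanol blank. MTT (5 mg/mL stock) was added for 4 h, formazan dissolved in DMSO, and read at 550 nm.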

Take `CC(=O)O[C@H]1C[C@@H](C)[C@H](CO)C2=C1C(C)(C)C[C@]2(C)CO`: the IC50 in data set [1], in data set [3], in data set [4] and in data set [5] was > 10 µg/mL each time. The CC50 at 24 h in data set [2] and in data set [6] was > 10 µg/mL throughout.
On to `CC(=O)O[C@H]1C[C@@H](C)[C@@H]2C(=O)OC[C@@]3(C)CC(C)(C)[C@H]1[C@]23O`, for which the IC50 in data set [1], in data set [3], in data set [4] and in data set [5] was > 10 µg/mL throughout. Moreover, the CC50 at 24 h in data set [2] and in data set [6] was > 10 µg/mL in each case.
Turning to `CC(=O)O[C@H]1C[C@@H](C)[C@@H]2COC[C@@]3(C)CC(C)(C)[C@H]1[C@]23O`, the IC50 in data set [1], in data set [3], in data set [4] and in data set [5] was > 10 µg/mL in each case. Moreover, the CC50 at 24 h in data set [2] and in data set [6] was > 10 µg/mL each time.
On to `CC(=O)O[C@H]1C[C@@H](C)[C@H](C=O)[C@]2(O)[C@@H]1C(C)(C)C[C@@]2(C)C=O`, for which the IC50 in data set [1] is 1 µg/mL (≈ 3.22 µM); in data set [3], 1 µg/mL (≈ 3.22 µM); in data set [4], 5 µg/mL (≈ 16.1 µM); in data set [5], 0.1 µg/mL (≈ 0.322 µM). Moreover, the CC50 at 24 h in data set [2] is 5 µg/mL (≈ 16.1 µM); in data set [6], 10 µg/mL (≈ 32.2 µM).
`C=CC1=C(/C(=C\C)CO)[C@@](C)(CO)CC1(C)C` [SECOBOTRYTRIENDIOL]: the IC50 in data set [1], in data set [3], in data set [4] and in data set [5] was > 10 µg/mL throughout. For the same compound, the CC50 at 24 h in data set [2] and in data set [6] was > 10 µg/mL each time.
For `C[C@@H]1C[C@H](O)[C@H]2C(C)(C)C[C@]3(C)COC[C@@H]1[C@@]23O`, the IC50 in data set [1], in data set [3], in data set [4] and in data set [5] was > 10 µg/mL in each case. Further, the CC50 at 24 h in data set [2] and in data set [6] was > 10 µg/mL throughout.
As to `CC(=O)O[C@H]1C[C@@H](C)[C@@H]2COC(=O)[C@@]3(C)CC(C)(C)[C@H]1[C@]23O`, the IC50 in data set [1], in data set [3], in data set [4] and in data set [5] was > 10 µg/mL each time. Further, the CC50 at 24 h in data set [2] and in data set [6] was > 10 µg/mL throughout.
On to `CC(=O)O[C@H]1C[C@@H](C)[C@@H]2COC(C)(C)OC[C@@]3(C)CC(C)(C)[C@H]1[C@]23O`, for which the IC50 in data set [1], in data set [3], in data set [4] and in data set [5] was > 10 µg/mL throughout. The CC50 at 24 h in data set [2] and in data set [6] was > 10 µg/mL throughout.
Regarding `CC(=O)O[C@H]1C[C@@H](C)[C@@H]2[C@H](O)OC[C@@]3(C)CC(C)(C)[C@H]1[C@]23O`, the IC50 in data set [1], in data set [3], in data set [4] and in data set [5] was > 10 µg/mL in each case. Further, the CC50 at 24 h in data set [2] and in data set [6] was > 10 µg/mL throughout.
In the case of `CC(=O)O[C@H]1C[C@@H](C)[C@@H](C=O)[C@@]2(O)[C@@H]1C(C)(C)C[C@]2(C)C=O`, the IC50 was 5 µg/mL (≈ 16.1 µM) in data set [1], 5 µg/mL (≈ 16.1 µM) in data set [3], 10 µg/mL (≈ 32.2 µM) in data set [4] and 1 µg/mL (≈ 3.22 µM) in data set [5]. Moreover, the CC50 at 24 h in data set [2] and in data set [6] was 10 µg/mL (≈ 32.2 µM) in each case.
Take `CC(=O)O[C@H]1C[C@@H](C)C(C=O)=C2[C@@H]1C(C)(C)C[C@]2(C)C=O` [BOTRYENEDIAL]: the IC50 in data set [1], in data set [3], in data set [4] and in data set [5] was 10 µg/mL (≈ 34.2 µM) throughout. The CC50 at 24 h in data set [2] was 10 µg/mL (≈ 34.2 µM); in data set [6] it was > 10 µg/mL.
As to `Cc1ccc2c(c1CO)[C@@](C)(CO)C[C@@]2(C)CO`, the IC50 in data set [1], in data set [3], in data set [4] and in data set [5] was > 10 µg/mL in each case. Moreover, the CC50 at 24 h in data set [2] and in data set [6] was > 10 µg/mL each time.
On to `CC(=O)O[C@H]1C[C@@H](C)[C@@H]2[C@@H](O)[C@H](O)[C@@]3(C)CC(C)(C)[C@H]1[C@]23O`, for which the IC50 in data set [1], in data set [3], in data set [4] and in data set [5] was > 10 µg/mL in each case. Moreover, the CC50 at 24 h in data set [2] and in data set [6] was > 10 µg/mL each time.
Regarding `CC(=O)O[C@H]1C[C@@H](C)C(C=O)=C2[C@@H]1C(C)(C)C[C@]2(C)CO` [BOTRYENALOL], the IC50 in data set [1], in data set [3], in data set [4] and in data set [5] was > 10 µg/mL throughout. For the same compound, the CC50 at 24 h in data set [2] and in data set [6] was > 10 µg/mL throughout.
In the case of `COC(=O)[C@@]1(C)CC(C)(C)[C@@H]2[C@@H](O)C[C@@H](C)[C@H](C=O)[C@@]21O` [METHYL BOTRYALOATE], the IC50 in data set [1], in data set [3], in data set [4] and in data set [5] was > 10 µg/mL in each case. Besides, the CC50 at 24 h in data set [2] and in data set [6] was > 10 µg/mL throughout.
As to `CC(=O)O[C@H]1C[C@@H](C)[C@@H]2[C@@H](O)OC[C@@]3(C)CC(C)(C)[C@H]1[C@]23O` [DIHYDROBOTRYDIAL], the IC50 in data set [1], in data set [3], in data set [4] and in data set [5] was > 10 µg/mL in each case. For the same compound, the CC50 at 24 h in data set [2] and in data set [6] was > 10 µg/mL throughout.
For `CC(=O)O[C@H]1C[C@@H](C)[C@H](CO)[C@@]2(O)[C@@H]1C(C)(C)C[C@]2(C)CO` [BOTRYDIOL], the IC50 in data set [1], in data set [3], in data set [4] and in data set [5] was > 10 µg/mL throughout. Moreover, the CC50 at 24 h in data set [2] and in data set [6] was > 10 µg/mL throughout.
For the compound `CC(=O)O[C@H]1C[C@@H](C)[C@H](C(=O)O)[C@@]2(O)[C@@H]1C(C)(C)C[C@]2(C)CO` [BOTRYOLOIC ACID], the IC50 in data set [1], in data set [3], in data set [4] and in data set [5] was > 10 µg/mL in each case. In addition, the CC50 at 24 h in data set [2] and in data set [6] was > 10 µg/mL in each case.
With `Cc1ccc2c(c1C=O)[C@@](C)(C=O)CC2(C)C`, the IC50 turned out to be 1 µg/mL (≈ 4.34 µM) in data set [1], 5 µg/mL (≈ 21.7 µM) in data set [3], 1 µg/mL (≈ 4.34 µM) in data set [4] and 10 µg/mL (≈ 43.4 µM) in data set [5]. Besides, the CC50 at 24 h in data set [2] was 5 µg/mL (≈ 21.7 µM); in data set [6], 10 µg/mL (≈ 43.4 µM).
For the compound `COC(=O)[C@@]1(C)CC(C)(C)[C@H]2C1=C(C=O)[C@H](C)C[C@@H]2O` [METHYL BOTRYENALOATE], the IC50 in data set [1], in data set [3], in data set [4] and in data set [5] was > 10 µg/mL throughout. For the same compound, the CC50 at 24 h in data set [2] and in data set [6] was > 10 µg/mL each time.
For `C[C@@H]1CC=C2C(=C1C=O)[C@@](C)(C=O)CC2(C)C`, the IC50 was 1 µg/mL (≈ 4.3 µM) in data set [1], 1 µg/mL (≈ 4.3 µM) in data set [3], 1 µg/mL (≈ 4.3 µM) in data set [4] and 0.1 µg/mL (≈ 0.43 µM) in data set [5]. Moreover, the CC50 at 24 h in data set [2] and in data set [6] was 1 µg/mL (≈ 4.3 µM) each time.
Take `COC(=O)[C@@]1(C)CC(C)(C)[C@@H]2[C@@H](OC(C)=O)C[C@@H](C)[C@H](C=O)[C@@]21O` [METHYL ACETYLBOTRYALOATE]: the IC50 in data set [1], in data set [3], in data set [4] and in data set [5] was > 10 µg/mL in each case. In addition, the CC50 at 24 h in data set [2] and in data set [6] was > 10 µg/mL in each case.
As for `CC(=O)O[C@H]1C[C@@H](C)[C@H](C(=O)O)[C@@]2(O)[C@@H]1C(C)(C)C[C@]2(C)C(=O)O` [BOTRYDIOIC ACID], the IC50 in data set [1], in data set [3], in data set [4] and in data set [5] was > 10 µg/mL in each case. The CC50 at 24 h in data set [2] and in data set [6] was > 10 µg/mL throughout.
